Laboratory results reported in ChEMBL document CHEMBL1148428, “Carbazolothiophene-2-carboxylic acid derivatives as endothelin receptor antagonists” (Bioorg Med Chem Lett, 2004).
Blank lines part the entries; values can stand above or below the compound they belong to. Non-standard residues stand in square brackets, D forms with d. Residues, ends and D or L forms follow the SMILES beside them.

What was measured:
[1] = system: CHO-K1; assay: Evaluated for inhibition of ET-1 induced Calcium channel [Ca+2]i in CHO-K1 cells transfected with the rat ETA-expression plasmid DNA at 10E-6M; Low inhibition; assay type: functional, cell-based
Summary of the method: (§1)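 Rat ETA receptor plasmid transfected into CHO-K1 cells by lipofection. Cells preloaded with fura-2 AM, then stimulated with ET-1 at 10^-7 M. The rise in [Ca2+]i was read ratiometrically, with excitation at 340/380 nm and emission at 510 nm. The ET-1 response alone was set as 100%, and inhibition by compounds is expressed relative to it.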

[2] = Evaluated for inhibition of ET-1 induced Calcium channel [Ca+2]i in CHO-K1 cells transfected with the rat ETA-expression plasmid DNA at 10E-6M; assay type: functional; summary of the method: as §1
[3] = Evaluated for inhibition of ET-1 induced Calcium channel [Ca+2]i in CHO-K1 cells transfected with the rat ETA-expression plasmid DNA at 10 nM; assay type: functional; summary of the method: as §1
[4] = Evaluated for inhibition of ET-1 induced Calcium channel [Ca+2]i in CHO-K1 cells transfected with the rat ETA-expression plasmid DNA at 10E-6M; range- 50-70%; assay type: functional; summary of the method: as §1
[5] = Evaluated for inhibition of ET-1 induced Calcium channel [Ca+2]i in CHO-K1 cells transfected with the rat ETA-expression plasmid DNA; assay type: functional, cell-based; summary of the method: as §1

SMILES: COc1ccc(Cn2c3c(c4ccccc42)C(C)(c2ccccc2)c2cc(C(=O)O)sc2C3=O)cc1 (configuration not stated)
- inhibition [1]: Weak inhibition

SMILES: Cn1c2c(c3ccccc31)C(C)(c1ccc(OCCCC(=O)O)cc1)c1cc(C(=O)O)sc1C2=O (configuration not stated)
- inhibition at 1 µM [2]: > 75%

SMILES: Cn1c2c(c3ccccc31)C(C)(c1cccc(CCCC(=O)O)c1)c1cc(C(=O)O)sc1C2=O (configuration not stated)
- inhibition at 1 µM [2]: > 75%

SMILES: CC(C)C[C@@H]1NC(=O)[C@@H](C(C)C)NC(=O)[C@@H]2CCCN2C(=O)[C@@H](CC(=O)O)NC(=O)[C@@H](Cc2c[nH]c3ccccc23)NC1=O [BQ-123] (cyclo(L[dW][dD]P[dV]))
- inhibition at 1 µM [2]: ~60%

SMILES: COc1ccc(C2(C)c3cc(C(=O)O)sc3C(=O)c3c2c2ccccc2n3Cc2ccccc2)cc1 (configuration not stated)
- inhibition [1]: Weak inhibition

SMILES: COc1cccc(C2(C)c3cc(C(=O)O)sc3C(=O)c3c2c2ccccc2n3Cc2ccccc2)c1 (configuration not stated)
- inhibition [1]: Weak inhibition

SMILES: CC1(c2ccccc2)c2cc(C(=O)O)sc2C(=O)c2c1c1ccccc1n2Cc1ccc(OCC(=O)O)cc1 (configuration not stated)
- inhibition [1]: Weak inhibition

SMILES: Cn1c2c(c3ccccc31)C(C)(c1ccc(OCC(=O)O)cc1)c1cc(C(=O)O)sc1C2=O (configuration not stated)
- inhibition at 1 µM [2]: > 75%

SMILES: CC1(c2ccccc2)c2cc(C(=O)O)sc2C(=O)c2c1c1ccccc1n2Cc1ccc(O)cc1 (configuration not stated)
- inhibition [1]: Weak inhibition

SMILES: CCCOc1ccc2c(c1)[C@@H](c1ccc(OC)cc1OCC(=O)O)[C@H](C(=O)O)[C@H]2c1ccc2c(c1)OCO2 [SB-209670]
- inhibition at 0.01 µM [3]: ~85%

SMILES: CC1(c2cccc(CC(=O)O)c2)c2cc(C(=O)O)sc2C(=O)c2c1c1ccccc1n2Cc1ccccc1 (configuration not stated)
- inhibition [1]: Weak inhibition

SMILES: COc1cccc(C2(C)c3cc(C(=O)O)sc3C(=O)c3c2c2ccccc2n3C)c1 (configuration not stated)
- inhibition at 1 µM [4]: < 70%

SMILES: CC1(c2cccc(O)c2)c2cc(C(=O)O)sc2C(=O)c2c1c1ccccc1n2Cc1ccccc1 (configuration not stated)
- inhibition at 1 µM [4]: < 70%

SMILES: CC1(c2ccc(OCC(=O)O)cc2)c2cc(C(=O)O)sc2C(=O)c2c1c1ccccc1n2Cc1ccccc1 (configuration not stated)
- inhibition at 1 µM [4]: < 70%

- IC50 [5]: ~10 nM
SMILES: CC1(c2ccc(O)cc2)c2cc(C(=O)O)sc2C(=O)c2c1c1ccccc1n2Cc1ccccc1 (configuration not stated)
- inhibition at 1 µM [2]: > 75%

SMILES: Cn1c2c(c3ccccc31)C(C)(c1cccc(CC(=O)O)c1)c1cc(C(=O)O)sc1C2=O (configuration not stated)
- inhibition at 1 µM [2]: > 75%
